Each block holds one compound with its values, some of them ahead of it.
Tests used:
[1] = target: T1, Estrogen receptor (Rattus norvegicus) (UniProt P06211+Q62986); assay: Antiestrogenic activity in presence of estradiol as mean uterine weight in rats after 10 ug dose; assay type: functional
[2] = target: T1, Estrogen receptor (Rattus norvegicus); assay: Estrogenic activity as mean uterine weight in rats after 1 mg dose; assay type: functional
In short: (§1)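 Immature female Sprague-Dawley rats, 21–23 days old, in groups of 6–9. Test doses suspended in 0.2 mL propylene glycol–0.9% saline (1:1, v/v) and given subcutaneously on three consecutive days; vehicle-only controls. Autopsy 24 h after the last injection, uterine wet weight recorded in mg as mean ± SD.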

[3] = target: T1, Estrogen receptor (Rattus norvegicus); assay: Estrogenic activity as mean uterine weight in rats after 10 ug dose; assay type: functional; in short: as §1
[4] = target: T1, Estrogen receptor (Rattus norvegicus); assay: Estrogenic activity as mean uterine weight in rats at 0 ug/rat; assay type: functional; in short: as §1
[5] = target: T1, Estrogen receptor (Rattus norvegicus); assay: Antiestrogenic activity in presence of estradiol at 1 ug/rat; assay type: functional
[6] = target: T1, Estrogen receptor (Rattus norvegicus); assay: Mean percent inhibition of uterotrophic effect in rats at 1 ug/rat; assay type: functional
[7] = target: T1, Estrogen receptor (Rattus norvegicus); assay: Mean percent inhibition of uterotrophic effect in rats at 0 ug/rat; assay type: functional
[8] = target: T1, Estrogen receptor (Rattus norvegicus); assay: Antiestrogenic activity in presence of estradiol at 0 ug/rat; assay type: functional
[9] = target: T1, Estrogen receptor (Rattus norvegicus); assay: Antiestrogenic activity in presence of estradiol at 30 ug/rat; assay type: functional
[10] = target: T1, Estrogen receptor (Rattus norvegicus); assay: Antiestrogenic activity in presence of estradiol at 10 ug/rat; assay type: functional
[11] = target: T1, Estrogen receptor (Rattus norvegicus); assay: Mean percent inhibition of uterotrophic effect in rats at 30 ug/rat; assay type: functional
[12] = target: T1, Estrogen receptor (Rattus norvegicus); assay: Estrogenic activity as mean uterine weight in rats at 1 ug/rat; assay type: functional; in short: as §1
[13] = target: T1, Estrogen receptor (Rattus norvegicus); assay: Estrogenic activity as mean uterine weight in rats at 30 ug/rat; assay type: functional; in short: as §1
[14] = target: T1, Estrogen receptor (Rattus norvegicus); assay: Mean percent inhibition of uterotrophic effect in rats at 10 ug/rat; assay type: functional
[15] = target: T1, Estrogen receptor (Rattus norvegicus); assay: Antiestrogenic activity in presence of estradiol as mean uterine weight in rats at 1 mg dose
[16] = target: T1, Estrogen receptor (Rattus norvegicus); assay: Estrogenic activity as mean uterine weight in rats at 10 ug/rat; assay type: functional; in short: as §1

SMILES: Oc1ccc(C2Oc3ccccc3C=C2c2ccccc2)cc1 (stereo unspecified)
Mean weight [1]: 48.8 mg | Mean weight [2]: 13.8 mg

SMILES: O=c1c(-c2ccccc2)c(-c2ccc(OCCN3CCCC3)cc2)oc2ccccc12
Mean weight [3]: 13.2 mg | Mean weight [1]: 40.3 mg

SMILES: O=c1c(-c2ccccc2)c(-c2ccccc2)oc2cc(OCCN3CCCC3)ccc12
Mean weight [3]: 11.1 mg | Mean weight [1]: 40.7 mg

SMILES: COc1ccc2c(c1)OC(c1ccc(OCCN3CCCC3)cc1)C(c1ccccc1)C2=O (stereo unspecified)
Mean weight [3]: 12 mg | Mean weight [1]: 46.5 mg

SMILES: COc1ccc2c(c1)OC(c1ccc(OCCN3CCCC3)cc1)C(c1ccccc1)=C2 (stereo unspecified)
Mean weight [3]: 27.6 mg | Mean weight [4]: 10.6 mg | Mean weight [5]: 38.3 mg | inhibition [6]: 9% | inhibition [7]: 0% | Mean weight [8]: 44.7 mg | Mean weight [1]: 28.3 mg | Mean weight [9]: 23.6 mg | Mean weight [10]: 27.5 mg | inhibition [11]: 65% | Mean weight [12]: 23.8 mg | Mean weight [13]: 25 mg | inhibition [14]: 50%

SMILES: Oc1ccc(C2=C(c3ccccc3)Cc3ccccc3O2)cc1
Mean weight [2]: 26.2 mg | Mean weight [15]: 46.7 mg

Next, values leading:

Mean weight [1]: 57.2 mg | Mean weight [2]: 12.3 mg
SMILES: c1ccc(C2Cc3ccccc3OC2c2ccc(OCCN3CCCC3)cc2)cc1 (stereo unspecified)

Mean weight [1]: 29.4 mg | Mean weight [2]: 24 mg
SMILES: c1ccc(C2=C(c3ccc(OCCN4CCCC4)cc3)Oc3ccccc3C2)cc1

Mean weight [3]: 24.6 mg | Mean weight [16]: 24.6 mg | Mean weight [4]: 11.2 mg | Mean weight [5]: 39.9 mg | inhibition [6]: 12% | inhibition [7]: 0% | Mean weight [8]: 45.1 mg | Mean weight [9]: 22.2 mg | inhibition [11]: 70% | Mean weight [12]: 22.5 mg | Mean weight [13]: 23.6 mg | inhibition [14]: 66%
SMILES: C1=C(c2ccccc2)C(c2ccc(OCCN3CCCC3)cc2)Oc2ccccc21 (stereo unspecified)

Mean weight [1]: 59 mg | Mean weight [2]: 14.9 mg
SMILES: Oc1ccc(C2Oc3ccccc3CC2c2ccccc2)cc1 (stereo unspecified)
